In ChEMBL document CHEMBL4680257, “Discovery of novel NF-кB inhibitor based on scaffold hopping: 1,4,5,6,7,8-hexahydropyrido[4,3-d]pyrimidine” (Eur J Med Chem, 2020):

Assays:
[1] = test system: HepG2; assay: Cytotoxicity against human HepG2 cells assessed as reduction in cell viability incubated for 24 hrs by MTT assay; assay type: functional, cell-based; settings: HepG2, 24 h
Method in brief: (§1)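 Cells kept at 37 °C in 5% CO₂. HepG2 grown in DMEM with 10% serum; HHL-5, LO2 and SMMC-7721 in 1640 medium with 10% serum. Seeded, grown 24 h, then exposed 24 h to 10, 5, 2.5, 1.25, 0.625 and 0.3125 µg/mL. MTT (5 mg/mL) added for 4 h at 37 °C; formazan dissolved in DMSO, OD read at 570 nm. IC50 averaged from three replicates.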

[2] = test system: SMMC-7721; assay: Cytotoxicity against human SMMC-7721 cells assessed as reduction in cell viability incubated for 24 hrs by MTT assay; assay type: functional, cell-based; settings: SMMC-7721, 24 h; method in brief: as §1
[3] = Cytotoxicity against human HHL-5 cells assessed as reduction in cell viability incubated for 24 hrs by MTT assay; assay type: cell-based; settings: HHL-5, 24 h; method in brief: as §1
[4] = test system: L02; assay: Cytotoxicity against human L02 cells assessed as reduction in cell viability incubated for 24 hrs by MTT assay; assay type: cell-based; settings: L02, 24 h; method in brief: as §1
[5] = test system: RAW264.7; assay: Cytotoxicity against mouse RAW264.7 cells assessed as reduction in cell viability at 5 uM incubated for 24 hrs by MTT assay; assay type: cell-based; settings: raw264.7, 24 h
[6] = test system: RAW264.7; assay: Antiinflammatory activity against mouse RAW264.7 cells assessed as LPS-induced TNF-alpha at 5 uM pretreated for 2 hrs followed by LPS stimulation and measured after 22 hrs by ELISA (reference value: 0 %); assay type: functional; settings: time 24 hrs
[7] = test system: RAW264.7; assay: Antiinflammatory activity against mouse RAW264.7 cells assessed as LPS-induced IL-6 at 5 uM pretreated for 2 hrs followed by LPS stimulation and measured after 22 hrs by ELISA relative to control (reference value: 0 %); assay type: functional; settings: time 24 hrs

Compound | IC50 [1] | IC50 [2] | IC50 [3] | IC50 [4] | Activity [5] | inhibition at 5 µM [6] | inhibition at 5 µM [7]
O=C1/C(=C/c2ccccc2F)CN(S(=O)(=O)c2ccc(Br)cc2)C/C1=C\c1ccccc1F | 13.7 µM | 5.2 µM | 14 µM | 16.2 µM | Non-Toxic | – | –
Cc1ccc(S(=O)(=O)N2CC3=C(NC(N)=NC3c3cccc(F)c3)/C(=C/c3cccc(F)c3)C2)cc1.Cl (centres undefined) | 11.7 µM | 11.7 µM | 23.2 µM | 11.2 µM | Non-Toxic | 40.5% | 46.7%
O=C1/C(=C/c2ccc(F)cc2)CN(S(=O)(=O)c2ccc(Cl)cc2)C/C1=C\c1ccc(F)cc1 | 4.5 µM | 7 µM | 17.7 µM | 15.5 µM | Non-Toxic | – | –
Cl.NC1=NC(c2ccccc2F)C2=C(N1)/C(=C/c1ccccc1F)CN(S(=O)(=O)c1ccc(Br)cc1)C2 (centres undefined) | 10.4 µM | 9.7 µM | 12.5 µM | 19.5 µM | Non-Toxic | 74.4% | 79.6%
O=C1/C(=C/c2ccccc2F)CN(S(=O)(=O)c2ccc(F)cc2)C/C1=C\c1ccccc1F | 8 µM | 7.7 µM | 14.5 µM | 17.5 µM | Non-Toxic | – | –
Cl.NC1=NC(c2ccc(F)cc2)C2=C(N1)/C(=C/c1ccc(F)cc1)CN(S(=O)(=O)c1ccccc1)C2 (centres undefined) | 9.5 µM | 8 µM | 11.5 µM | 9.9 µM | Non-Toxic | 33.5% | 39.8%
O=C1/C(=C/c2ccc(F)cc2)CN(S(=O)(=O)c2ccc(C(F)(F)F)cc2)C/C1=C\c1ccc(F)cc1 | 3.2 µM | 4.4 µM | 16.1 µM | 13.5 µM | Non-Toxic | – | –
Cl.N#Cc1ccc(S(=O)(=O)N2CC3=C(NC(N)=NC3c3cccc(F)c3)/C(=C/c3cccc(F)c3)C2)cc1 (centres undefined) | 3.5 µM | 4.2 µM | 18.9 µM | 17.2 µM | Non-Toxic | 74.5% | 73%
O=C1/C(=C/c2cccc(F)c2)CN(S(=O)(=O)c2ccccc2)C/C1=C\c1cccc(F)c1 | 3.4 µM | 12.9 µM | 17.1 µM | 16.2 µM | Non-Toxic | – | –
O=C1/C(=C/c2ccc(F)cc2)CN(S(=O)(=O)c2ccccc2)C/C1=C\c1ccc(F)cc1 | 18.8 µM | 9.1 µM | 7.7 µM | 18.8 µM | Non-Toxic | – | –
CC(=O)Nc1ccc(S(=O)(=O)N2C/C(=C\c3ccc(F)cc3)C(=O)/C(=C/c3ccc(F)cc3)C2)cc1 | 7.4 µM | 9.8 µM | 15 µM | 19.4 µM | Non-Toxic | – | –
Cl.NC1=NC(c2ccccc2F)C2=C(N1)/C(=C/c1ccccc1F)CN(S(=O)(=O)c1ccc(C(F)(F)F)cc1)C2 (centres undefined) | 3.9 µM | 3.5 µM | 20.8 µM | 22 µM | Non-Toxic | 84.4% | 82.3%
CC(=O)Nc1ccc(S(=O)(=O)N2CC3=C(NC(N)=NC3c3ccc(F)cc3)/C(=C/c3ccc(F)cc3)C2)cc1.Cl (centres undefined) | 7.4 µM | 6.2 µM | 32.2 µM | 20.3 µM | Non-Toxic | 40.1% | 54.2%
O=C1/C(=C/c2cccc(F)c2)CN(S(=O)(=O)c2ccc([N+](=O)[O-])cc2)C/C1=C\c1cccc(F)c1 | 8.1 µM | 15.3 µM | 14.5 µM | 10.7 µM | Non-Toxic | – | –
Cl.NC1=NC(c2ccccc2F)C2=C(N1)/C(=C/c1ccccc1F)CN(S(=O)(=O)c1ccc(F)cc1)C2 (centres undefined) | 12.1 µM | 10 µM | 12 µM | 16.5 µM | Non-Toxic | 78.6% | 79.5%
N#Cc1ccc(S(=O)(=O)N2C/C(=C\c3cccc(F)c3)C(=O)/C(=C/c3cccc(F)c3)C2)cc1 | 2.6 µM | 4.5 µM | 7.5 µM | 15.5 µM | Non-Toxic | – | –
O=C1/C(=C/c2ccccc2F)CN(S(=O)(=O)c2ccc(C(F)(F)F)cc2)C/C1=C\c1ccccc1F | 4.9 µM | 5.2 µM | 15.3 µM | 16.2 µM | Non-Toxic | – | –
Cc1ccc(S(=O)(=O)N2C/C(=C\c3ccc(F)cc3)C(=O)/C(=C/c3ccc(F)cc3)C2)cc1 | 4.5 µM | 5 µM | 6 µM | 14 µM | Non-Toxic | – | –
